Test results from ChEMBL document CHEMBL1765072, “Inhibition of amyloidogenesis by nonsteroidal anti-inflammatory drugs and their hybrid nitrates” (J Med Chem, 2011).
Activity calls are given as the source filed them. The rule behind the calls is not given here.

Columns and labels:
[1] = Cytotoxicity against mouse RAW264.7 cells assessed as cell viability at 10 uM after 24 hrs by MTT assay relative to control; assay type: cell-based; conditions: read-out: Activity
Method in brief: (§1)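 RAW 264.7 cells given 0.5 mg/ml MTT in medium for 4 h, washed with PBS; formazan dissolved in DMSO, shaken 30 min, absorbance read at 570 nm against a 630 nm reference. Viability expressed relative to DMSO control.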

N2a (Mus musculus) = experiment: Cytotoxicity against mouse N2a/APPsw cells assessed as cell viability at 1 uM after 24 hrs by MTT assay relative to control
RAW264.7 [2] = experiment: Antiinflammatory activity against mouse RAW264.7 cells assessed as LPS-induced nitrate production at 10 uM treated 30 mins before LPS challenge measured after 24 hrs by Griess reagent method relative to control
N2a [3] = experiment: Antiamyloidogenic activity in mouse N2A cells transfected with human APP Swedish mutant assessed as amyloid beta (1 to 42) level at 1 uM after 24 hrs by ELISA relative to control
N2a [4] = experiment: Antiamyloidogenic activity in mouse N2A cells transfected with human APP Swedish mutant assessed as increase of amyloid beta (1 to 42) level at 100 uM after 24 hrs by ELISA; assay type: functional, cell-based
N2a [5] = experiment: Antiamyloidogenic activity in mouse N2A cells transfected with human APP Swedish mutant assessed as increase of amyloid beta (1 to 42)/(1 to 40) ratio at 100 uM after 24 hrs by ELISA; assay type: functional, cell-based
[6] = Cytotoxicity against mouse RAW264.7 cells assessed as cell viability at 100 uM after 24 hrs by MTT assay relative to control; assay type: cell-based; conditions: read-out: Activity; method in brief: as §1
N2a [7] = experiment: Antiamyloidogenic activity in mouse N2A cells transfected with human APP Swedish mutant assessed as increase of amyloid beta (1 to 40) level at 100 uM after 24 hrs by ELISA; assay type: functional, cell-based
RAW264.7 [8] = experiment: Antiinflammatory activity against mouse RAW264.7 cells assessed as LPS-induced nitrate production at 100 uM treated 30 mins before LPS challenge measured after 24 hrs by Griess reagent method relative to control
N2a [9] = experiment: Antiamyloidogenic activity in mouse N2A cells assessed as degradation of amyloid beta (1 to 42) level at 100 uM treated 24 hrs before amyloid beta (1 to 42) challenge measured after 8 hrs by MALDI/TOF analysis; assay type: functional, cell-based
Method in brief: (§2)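 Wild-type N2a cells were plated at 100 × 10⁴ cells/well, PBS-washed, and drug-treated in DMEM with 0.2 % FBS. Conditioned medium was collected after 24 h per the legend (18 h per the methods), given NaN₃, spun at 10,000 g, added to an Aβ1–40 + Aβ1–42 mixture, and incubated 8 h at 37 °C. Samples were then given protease inhibitors, spiked with Aβ1–43, and analysed by 4G8/6E10 IP-MALDI-TOF. Values were normalised to cell-free media control; mean and s.d.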

N2a [10] = experiment: Antiamyloidogenic activity in mouse N2A cells assessed as degradation of amyloid beta (1 to 40) level at 100 uM treated 24 hrs before amyloid beta (1 to 40) challenge measured after 8 hrs by MALDI/TOF analysis; assay type: functional, cell-based; method in brief: as §2
N2a [11] = experiment: Antiamyloidogenic activity in mouse N2A cells assessed as reduction of amyloid beta (1 to 42)/(1 to 40) ratio at 100 uM treated 24 hrs before amyloid beta (1 to 42)/(1 to 40) challenge measured after 8 hrs by MALDI/TOF analysis; assay type: functional, cell-based; method in brief: as §2
N2a [12] = experiment: Antiamyloidogenic activity in mouse N2A cells transfected with human APP Swedish mutant assessed as reduction of amyloid beta (1 to 42) level at 100 uM after 24 hrs by ELISA; assay type: functional, cell-based
N2a [13] = experiment: Antiamyloidogenic activity in mouse N2A cells transfected with human APP Swedish mutant assessed as increase of amyloid beta (1 to 37) level at 100 uM after 24 hrs by ELISA; assay type: functional, cell-based
N2a [14] = experiment: Antiamyloidogenic activity in mouse N2A cells transfected with human APP Swedish mutant assessed as reduction of amyloid beta (1 to 42) level at 10 uM after 24 hrs by ELISA; assay type: functional, cell-based
Method in brief: (§3)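 N2a/APPsw cells (25 × 10⁴/well, plated 24 h prior) washed with PBS and treated with drug in DMEM with 0.2 % FBS for 24 h. Supernatant got NaN₃ (0.01 % final) and protease inhibitors, was centrifuged, and Aβ1–42 was measured by human sandwich ELISA. Values normalized to DMSO vehicle; mean and s.e.m., at least 4 experiments on separate passages.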

N2a [15] = experiment: Antiamyloidogenic activity in mouse N2A cells transfected with human APP Swedish mutant assessed as increase of amyloid beta (1 to 37) level at 10 uM after 24 hrs by ELISA; assay type: functional, cell-based; conditions: in the assay text read “immunoprecipitation MALDI-TOF” for “ELISA”
Method in brief: (§4)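 N2a cells stably expressing Swedish-mutant human APP, 1 × 10⁶ cells/well, drug-treated 24 h in DMEM with 0.2 % FBS without G418. Conditioned media got NaN₃, protease inhibitors and a ~1 ng/mL Aβ1–43 internal standard, then biotinylated 4G8/6E10 immunoprecipitation and linear-positive MALDI-TOF. Peak heights were normalized to Aβ1–43, then to DMSO control.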

N2a [16] = experiment: Antiamyloidogenic activity in mouse N2A cells transfected with human APP Swedish mutant assessed as increase of amyloid beta (1 to 38) level at 10 uM after 24 hrs by ELISA; assay type: functional, cell-based; conditions: in the assay text read “immunoprecipitation MALDI-TOF” for “ELISA”; method in brief: as §4
N2a [17] = experiment: Antiamyloidogenic activity in mouse N2A cells transfected with human APP Swedish mutant assessed as reduction of amyloid beta (1 to 42) level at 0.5 uM after 24 hrs by ELISA; assay type: functional, cell-based; method in brief: as §3

SMILES	viability at 24 h, 10 µM [1]	viability at 24 h, 1 µM (N2a (Mus musculus))	level, % of control at 10 µM (RAW264.7 [2])	level, % of control at 1 µM (N2a [3])	also measured
NC(=O)C(F)c1ccc(-c2ccc(F)cc2)c(F)c1 (stereo not drawn)	90.6%	69.1%	74.7%	–	–
CCNC(=O)CC1=C/C(=C/c2ccc(SC)cc2)c2ccc(F)cc21	104%	–	80.4%	95.7%	–
O=C(OCCBr)C1(c2ccc(-c3ccc(Cl)c(Cl)c3)c(F)c2)CC1	–	–	–	–	Activity (N2a [4]): Active; Activity (N2a [5]): Active; viability at 24 h, 100 µM [6]: 114%; Activity (N2a [7]): Active; level, % of control at 100 µM (RAW264.7 [8]): 27.8%
CSc1ccc(/C=C2/C(C)=C(CC(=O)O)c3cc(F)ccc32)cc1 [SULINDAC SULFIDE]	–	–	–	82.6%	–
NC(=O)C(F)c1ccc(-c2ccccc2)c(F)c1 (stereo not drawn)	–	103%	–	101%	–
CC(C(=O)O)c1ccc(-c2ccccc2)c(F)c1 (stereo not drawn) [FLURBIPROFEN]	–	–	80.7%	86.6%	Activity (N2a [9]): Active; Activity (N2a [10]): Active; Activity (N2a [11]): Active; viability at 24 h, 100 µM [6]: 10.9%; inhibition (N2a [12]): Active; Activity (N2a [13]): Active; level, % of control at 100 µM (RAW264.7 [8]): 69.1%
N#CC(F)(F)c1ccc(-c2ccc(F)cc2)c(F)c1	98.2%	98.2%	75.7%	125%	–
O=C(O)C1(c2ccc(-c3ccc(F)cc3)c(F)c2)CC1	102%	102%	86.4%	90.4%	–
O=C(O)C1(c2ccc(-c3ccc(Cl)c(Cl)c3)c(F)c2)CC1	–	–	–	125%	viability at 24 h, 100 µM [6]: 19.1%
COc1ccc2c(c1)c(CC(=O)Nc1ccc(Cl)cc1)c(C)n2C(=O)c1ccc(Cl)cc1	92.2%	–	68.6%	295%	–
O=C(OCCO[N+](=O)[O-])C1(c2ccc(-c3ccc(Cl)c(Cl)c3)c(F)c2)CC1	–	–	–	–	viability at 24 h, 100 µM [6]: 135%; level, % of control at 100 µM (RAW264.7 [8]): 40%
O=C(O)C(O)c1ccc(-c2ccc(F)cc2)c(F)c1 (stereo not drawn)	102%	99.7%	76.3%	106%	–
CC1=C(CC(=O)O)c2cc(F)ccc2/C1=C\c1ccc([S+](C)[O-])cc1 (stereo not drawn)	104%	–	85.7%	100%	inhibition (N2a [14]): Active; Activity (N2a [15]): Active; Activity (N2a [16]): Active
O=C(O)CC1=C/C(=C/c2ccc(C(F)(F)F)cc2)c2ccc(F)cc21	100%	–	29.2%	91%	–
O=C(OCCO[N+](=O)[O-])C1(c2ccc(-c3ccccc3)c(F)c2)CC1	–	–	–	–	viability at 24 h, 100 µM [6]: 113%; inhibition (N2a [17]): Active; level, % of control at 100 µM (RAW264.7 [8]): 47.3%
COc1ccc2c(c1)c(CC(=O)NCCc1cccnc1)c(C)n2C(=O)c1ccc(Cl)cc1	95.6%	–	100%	135%	–
CCC(C#N)(CC)c1ccc(-c2cccc3ccccc23)c(F)c1	107%	91.6%	91.3%	105%	–
CCC(C#N)(CC)c1ccc(-c2ccccc2)c(F)c1	–	97.3%	–	125%	–
